Lmaj promast: inhibitors of Leishmania major promastigote growth. Leishmania major promastigotes, resazurin fluorescence viability. inhibition, % at 10 µM. actives 9% (n = 200,000); in the data active = inhibition above about 50%;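 note: promastigotes grown with compound for 44 hours at 28 °C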
Calpain2 inh: calpain II (pig) inhibition; AID 1236; actives 0.37% (n = 220,000); inhibition, % at 16 µM; purified calpain II, fluorogenic peptide substrate, 30 min;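 active = inhibition above about 50%, limit read from the data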
PMI act hi M6P: activators of human phosphomannose isomerase at near-saturating mannose 6-phosphate | coupled PMI enzyme assay, resazurin fluorescence, 20 min; hits give high values; 1 = untreated enzyme, 0 = substrate-free blank | activation factor at 20 µM | actives 0.34% (n = 190,000) | P34949 | AID 1216;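 active = activation factor of 2 or more at 20 µM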
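Test system – human PMI in coupled enzyme assay · Timing – 20 min incubation at room temperature · Detection – Diaphorase-driven resazurin-to-resorufin fluorescence, excitation 544, emission 590 nm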
Rad51 HR inh: blocks human Rad51 in homologous recombination; Q06609; hRad51 DNA strand exchange, fluorescence dequenching; inhibition, % at 10 µM; AID 1385; actives 0.085% (n = 200,000);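 active = inhibition above 40% at the single screening dose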
Target sequence (Q06609 whole entry, looked up): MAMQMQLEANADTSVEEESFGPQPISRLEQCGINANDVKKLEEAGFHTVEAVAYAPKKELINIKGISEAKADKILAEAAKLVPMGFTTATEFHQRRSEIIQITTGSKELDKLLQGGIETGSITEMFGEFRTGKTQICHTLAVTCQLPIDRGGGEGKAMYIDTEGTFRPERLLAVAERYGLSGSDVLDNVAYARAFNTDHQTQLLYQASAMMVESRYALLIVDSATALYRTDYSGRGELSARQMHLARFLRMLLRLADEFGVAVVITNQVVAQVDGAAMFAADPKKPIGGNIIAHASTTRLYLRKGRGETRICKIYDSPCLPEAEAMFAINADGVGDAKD
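Test system: preformed human Rad51 ssDNA filaments; also added: Donor/quencher-labelled 47-bp dsDNA substrate; doses: 10 µM final, single point; times: 37 °C 15-min filament assembly, 30-min compound preincubation, 15-min exchange; detection: FRET fluorescence dequenching, excitation 485 nm, emission 520 nm; read-out basis: Fluorescence-based percent inhibition, control- and blank-normalised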
WT yeast gro inh: growth inhibition of WT yeast, mitochondrial fusion screen | inhibition, % at 10 µM | AID 1362 | mitochondrial fusion phenotypic screen, WT strain | actives 2.1% (n = 190,000); in the data active = inhibition above about 58%; tested in S. cerevisiae
PMI act: phosphomannose isomerase (human) activation | actives 0.005% (n = 190,000) | P34949 | purified human PMI, coupled resazurin fluorescence, 20 min; hits give high values; 1 = vehicle control, 0 substrate-free wells | AID 1214 | activation factor at 20 µM;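 active = activation factor of 2 or more at 20 µM, relative to plate controls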
Large screens that a line does not name were inactive. Only some compounds are listed: those with a hit (about 9.8% of all), similar ones and a draw of the others.

Cn1nnnc1Sc1ncnc2scc(-c3ccc(F)cc3)c12	Lmaj promast 91 (no result: Rad51 HR inh)
COc1ccc(CNc2nc(NCc3ccc(OC)c(OC)c3)n(C(=O)c3cccs3)n2)cc1OC	Lmaj promast 97
CC(=O)Nc1sc2c(c1C(c1ccc(Cl)cc1)N1CCOCC1)CCCC2 (stereo not drawn)	WT yeast gro inh 81
Cc1ccc(C(=O)Nc2ccccc2C(=O)NCc2ccco2)cc1S(=O)(=O)N1CCCCC1	Lmaj promast 62.2
COc1ccc([C@H]2C(C#N)=C([S-])N[C@](C)(O)[C@@H]2[n+]2ccccc2)cc1	none (no result: Lmaj promast, PMI act hi M6P, WT yeast gro inh, PMI act)
Cc1cccc(N2CCN(C(=O)c3cc4c(C)nc5ccccc5c4o3)CC2)c1C	WT yeast gro inh 67 (no result: Lmaj promast, Calpain2 inh, PMI act hi M6P, Rad51 HR inh, PMI act)
COc1cc(CN2CCC(C(=O)N3CCCC(C)C3)CC2)cc(Br)c1O (stereo not drawn)	Lmaj promast 75.6
CC(C)Oc1cccc(C(=O)NC(=S)NCc2cccnc2)c1	none
CCOC(=O)N1CCN(C(=O)C(C)(C)Oc2ccc(Cl)cc2)CC1	none
COc1ccc(C2C(C#N)=C(N)OC3=C2C(=O)CCC3)cc1Cn1nc(C)c([N+](=O)[O-])c1C (stereo not drawn)	Lmaj promast 93
COc1ccc(-c2nc3ccccc3c(=O)n2NC(=S)N(C)C)cc1	none
CCOC(=O)C1=C(CN2CCN(CCC#N)CC2)NC(=O)NC1c1ccc2c(c1)OCO2 (stereo not drawn)	none
COc1ccc(CC2(CO)CCN(CC3=Cc4cc(Cl)ccc4OC3)CC2)cc1	Lmaj promast 88.5 (no result: PMI act hi M6P, PMI act)
COC(=O)C1=C(C)Nc2c(c(=O)n(C)c(=O)n2C)C1c1ccncc1 (stereo not drawn)	none
CCN(CC)S(=O)(=O)c1ccc(OC)c(NC(=O)CSc2cc(Cl)ccc2Cl)c1	Lmaj promast 98
CCNC(=S)N(CCc1c(C)[nH]c2ccc(C)cc12)Cc1cc(OC)c(OC)c(OC)c1	none (no result: Rad51 HR inh)
CC1CCCCN1S(=O)(=O)c1ccccc1[N+](=O)[O-] (stereo not drawn)	none (no result: Rad51 HR inh)
COc1ccc(CNC(=O)c2cc3c(s2)CN(Cc2ccccc2)C3)cc1	none
CC1C(=O)NN=C1C(=O)N/N=C/c1cccs1 (stereo not drawn)	none
Cc1cc(Cl)n2c(nc3ccccc32)c1C#N	Lmaj promast 100.5
Cc1cc(C)cc(-n2c(C)cc(C(=O)CSc3nnnn3C)c2C)c1	Lmaj promast 91
O=C(NCc1ccco1)c1sc2cc(Cl)ccc2c1Cl	none
CC(=O)Nc1ccccc1C(=O)C(=O)Nc1cccc(C(=O)NCC2CCCO2)c1 (stereo not drawn)	Calpain2 inh 93
O=C(Nc1nc(-c2ccco2)c(-c2ccco2)s1)C1CCC1	Lmaj promast 86
COc1cccc(/C=N/n2nnnc2N)c1	none (no result: Lmaj promast, PMI act hi M6P, WT yeast gro inh, PMI act)
S=C(Nc1ccc(Br)cc1)N1CCCC1	none
COc1ccccc1NS(=O)(=O)c1ccc2c(c1)n(C)c(=O)n2C	none
Cc1ccc(C2C=NN(c3ccccc3)C2=O)cc1 (stereo not drawn)	none
COc1ccc2c(C)cc(SCC(=O)Nc3ccc(Cl)cn3)nc2c1	Lmaj promast 59
COCCCNC(=S)NCCNc1nc2c(C)c(C)ccc2cc1C#N	PMI act hi M6P 2.8 (no result: Rad51 HR inh)
Cc1ncsc1CCOC(=O)C12CC3CC(CC(C3)C1)C2	Calpain2 inh 67
O=C1CC(/C=C/c2ccc(Cl)cc2)=Nc2ccccc2N1	Lmaj promast 81
Cc1ccc(O)c(N=NC2=C(O)CC(C)(C)CC2=O)c1	Lmaj promast 99
O=C1c2cccc3c2[C@H](CCC3)CN1[C@@H]1CN2CCC1CC2	none (no result: Lmaj promast, Calpain2 inh, PMI act hi M6P, WT yeast gro inh, PMI act)
COc1ccc(NC(=O)CC2SC(=NCC3CCCO3)NC2=O)cc1 (stereo not drawn)	none
COc1ccc(/C=N/NC(N)=S)cc1OC(=O)c1ccccc1	Lmaj promast 79
Cc1cc(C(C)(C)C)ccc1OCCN1CCCC1	Lmaj promast 95.9
Cc1noc(C)c1S(=O)(=O)N1CCC(C(=O)NCCN2CCC(C)CC2)CC1	none
CCCN(Cc1ccc(N(CC)CC)cc1)CC1CC1	Lmaj promast 75.6
CC(C)(C)c1csc(NC(=O)c2ccc3nccnc3c2)n1	none
Cc1cc(C)c(C(=O)/C=C/c2cccs2)c(=O)[nH]1	none
COc1ccc(F)cc1S(=O)(=O)N1CCN(Cc2ccc3c(c2)OCO3)CC1	none
O=C(C1CCOCC1)N1CCC(CO)(CCc2ccccc2)CC1	none (no result: Rad51 HR inh)
Cc1cc(C)c(S(=O)(=O)N2CCN(C(=O)N(C)C)CC2)c(C)c1	none (no result: PMI act hi M6P, PMI act)
Nc1ncnc(Nc2ccc(F)cc2)n1	Lmaj promast 57
CC(C)CNC(=O)C1CC(=O)OC12CCCCC2 (stereo not drawn)	none
CC(=O)NC1C(Oc2ccc3c(C)cc(=O)oc3c2)OC(COC(C)=O)C(OC(C)=O)C1OC(C)=O (stereo not drawn)	none (no result: Rad51 HR inh)
O=C(Nc1ncc(Cc2ccccc2Cl)s1)c1ccc([N+](=O)[O-])cc1	none
O=C1CC2c3ccccc3C1C1C(=O)N(CCO)C(=O)C21 (stereo not drawn)	none
CC(=O)N/N=C(\N)c1nonc1N	none (no result: Lmaj promast, PMI act hi M6P, WT yeast gro inh, PMI act)
COc1ccc(N=C2SC(CC(=O)Nc3ccccc3)C(=O)N2CCN2CCOCC2)cc1 (stereo not drawn)	Lmaj promast 55.7
O=C(NC(=S)NCCN1CCOCC1)c1ccc(Cl)cc1Cl	Lmaj promast 95 (no result: Rad51 HR inh)
COc1ccc(-n2cc(CNCc3cccnc3)c(-c3cccc(F)c3)n2)cc1	none
Cc1nc2c(-c3ccccc3)c(C)nn2c(C)c1CCC(=O)NCc1ccco1	none
Cn1nc(-c2ccc(Cl)cc2)c2cc(C(=O)N3CCN(C(=O)c4ccco4)CC3)sc21	none
COC(=O)c1c(-c2ccccc2)csc1NC1=NS(=O)(=O)c2ccccc21	Lmaj promast 89
C=CCN1C(=O)C(C)S/C1=N\S(=O)(=O)c1ccc(Cl)cc1 (stereo not drawn)	Lmaj promast 52
Cn1c(CN2CCCCC2)nc2cc(NC(=O)c3ccc(Cl)cc3)ccc21	WT yeast gro inh 70
O=C1CC(c2ccco2)Cc2nc(Nc3ccc(F)cc3)ncc21 (stereo not drawn)	none (no result: Rad51 HR inh)
O=C(CCl)N(c1ccccc1)C1CCCCC1	Lmaj promast 89
CC(=O)Cc1nsc(NC(=O)c2ccc(-c3cccc(Cl)c3)o2)n1	none
O=C(COC(=O)c1ccc(-c2ccc([N+](=O)[O-])cc2)o1)NC(=O)NC1CCCCC1	none
O=C(Nc1cc(C(F)(F)F)ccc1N1CCOCC1)c1ccccc1	none
CCOc1cc(CN2CCCC(CNC(=O)c3ccc(F)cc3)C2)ccc1OC (stereo not drawn)	none (no result: Lmaj promast, PMI act hi M6P, WT yeast gro inh, PMI act)
CCc1cccc2c(C(=O)CSc3nncn3-c3ccc(OC)cc3)c[nH]c12	Lmaj promast 53
O=C(COc1c(Br)cc(Br)c2cccnc12)N1CCc2ccccc2C1	WT yeast gro inh 65.3
Cc1cc(C)n2nc(SCC(=O)c3cc(C)n(CC4CCCO4)c3C)nc2n1 (stereo not drawn)	none
Cc1ccc(S(=O)(=O)NNC(=O)CCC(=O)Nc2ccccc2)cc1	none
